Where “and” joins values, the source holds several entries; their conditions need not be identical. Equal entries are not always repeated.
Assays:
[1] = test system: KATO III stomach cancer cell line; experiment: Cytotoxicity activity against human stomach adenocarcinoma cell lines KATO-III by using MTT assay; assay type: functional, cell-based
Summary of the method: (§1)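 Human stomach cancer lines in RPMI-1640 with 10% heat-inactivated FCS and penicillin/streptomycin, 37 °C, 5% CO2, seeded to stay in exponential growth. Compound added as 0.1–100.0 μg/mL solutions (stock, diluted 1:10 in well), triplicate, 4 days. MTT for 4 h, formazan dissolved in DMSO or acidified 2-propanol, read at 540 nm. IC50 from OD relative to control by probit analysis, ≥3 experiments.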

MKN-45 = experiment: Cytotoxicity activity against human stomach adenocarcinoma cell lines MKN-45by using MTT assay; assay type: functional, cell-based; summary of the method: as §1
NCI-N87 = experiment: In vitro cytotoxicity activity against human stomach cancer cell lines NCI-N87; assay type: functional, cell-based; summary of the method: as §1
PC-9 = experiment: Cytotoxicity activity against human non-small cell lung adenocarcinoma cell lines PC-9 by using MTT assay; assay type: functional, cell-based
PC-14 = experiment: Cytotoxicity activity against human non-small cell lung adenocarcinoma cell lines PC-14 by using MTT assay; assay type: functional, cell-based
SNU1 = experiment: In vitro cytotoxicity activity against human stomach cancer cell lines SNU-1; assay type: functional, cell-based; summary of the method: as §1
SNU-16 = experiment: In vitro cytotoxicity activity against human stomach cancer cell lines SNU-16; assay type: functional, cell-based; summary of the method: as §1
SNU-5 = experiment: In vitro cytotoxicity activity against human stomach cancer cell lines SNU-5; assay type: functional, cell-based; summary of the method: as §1
L1210 [2] = experiment: Antitumor activity against Cisplatin-Resistant L1210 Leukemia cells in mice at their respective dose at 100 mg/kg, ip, days; assay type: functional, organism-based; parameters: dose 100 mg/kg; conditions: Mus musculus
Summary of the method: (§2)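 BDF1 male mice inoculated ip on day 0 with 1 × 10^6 viable (trypan blue-excluding) L1210 cells, or cisplatin-resistant L1210 cells, maintained by serial ip passage in DBA/2 mice. The resistant line came from continuous exposure to rising cisplatin and was passaged in DBA/2 mice given cisplatin 5 mg/kg ip on days 1 and 5. Drug ip on days 1, 5, 9; seven mice per dose; end day 50; %T/C from mean survival time.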

L1210 [3] = experiment: Antitumor activity against Cisplatin-Resistant L1210 Leukemia cells in mice at their respective dose at 25 mg/kg, ip, days; assay type: functional, organism-based; parameters: dose 25 mg/kg; conditions: Mus musculus; summary of the method: as §2
L1210 [4] = experiment: Antitumor activity against Cisplatin-Resistant L1210 Leukemia cells in mice at their respective dose at 50 mg/kg, ip, days; assay type: functional, organism-based; parameters: dose 50 mg/kg; conditions: Mus musculus; summary of the method: as §2
Mus musculus [5] = experiment: The serum levels of blood urea nitrogen in mice after a single intraperitoneal at dose 150 mg/kg on day1; assay type: functional, organism-based; parameters: dose 150 mg/kg
Summary of the method: (§3)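 Male ICR mice, single ip dose on day 0 in 0.5% carboxymethylcellulose sodium in water, six per group. Blood drawn from the posterior vena cava under anesthesia on days 1, 4, 8. Serum obtained by centrifugation (1500g, 10 min) and run on a biochemistry analyzer. Values are mean ± SE.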

Mus musculus [6] = experiment: The serum levels of blood urea nitrogen in mice after a single intraperitoneal at dose 150 mg/kg on day 4; assay type: functional, organism-based; parameters: dose 150 mg/kg; summary of the method: as §3
Mus musculus [7] = experiment: The serum levels of blood urea nitrogen in mice after a single intraperitoneal at dose 150 mg/kg on day 8; assay type: functional, organism-based; parameters: dose 150 mg/kg; summary of the method: as §3
L1210 [8] = experiment: Antitumor activity against L1210 Leukemia cells in mice at 25 mg/kg; assay type: functional, organism-based; parameters: dose 25 mg/kg; conditions: Mus musculus; summary of the method: as §2
L1210 [9] = experiment: Antitumor activity against L1210 Leukemia cells in mice at 50 mg/kg; assay type: functional, organism-based; parameters: dose 50 mg/kg; conditions: Mus musculus; summary of the method: as §2
L1210 [10] = experiment: Antitumor activity against L1210 Leukemia cells in mice at 6.25 mg/kg; assay type: functional, organism-based; parameters: dose 6.25 mg/kg; conditions: Mus musculus; summary of the method: as §2
L1210 [11] = experiment: Antitumor activity against L1210 (murine leukemia) cells in mice at 100 mg/kg i.p.; assay type: functional, organism-based; parameters: dose 100 mg/kg; conditions: Mus musculus; summary of the method: as §2
L1210 [12] = experiment: Antitumor activity against L1210 Leukemia cells in mice at 12.5 mg/kg; assay type: functional, organism-based; parameters: dose 12.5 mg/kg; conditions: Mus musculus; summary of the method: as §2
Mus musculus [13] = experiment: The serum levels of creatinine in mice after a single intraperitoneal at dose 150 mg/kg on day1; assay type: functional, organism-based; parameters: dose 150 mg/kg; summary of the method: as §3
Mus musculus [14] = experiment: The serum levels of creatinine in mice after a single intraperitoneal at dose 150 mg/kg on day 4; assay type: functional, organism-based; parameters: dose 150 mg/kg; summary of the method: as §3
Mus musculus [15] = experiment: The serum levels of creatinine in mice after a single intraperitoneal at dose 150 mg/kg on day 8; assay type: functional, organism-based; parameters: dose 150 mg/kg; summary of the method: as §3
Mus musculus [16] = organism: Mus musculus; experiment: Number of cures/number of animals tested; out of 7 mouse; assay type: functional, organism-based
Summary of the method: (§4)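 L1210-bearing BDF1 mice (1 × 10^6 cells ip, day 0), seven per dose group, treated ip on days 1, 5 and 9. Toxic deaths counted per group. Cures are animals without gross evidence of tumor on day 50, when experiments ended.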

[17] = Number of deaths/number of animals tested; out of 7 mouse; assay type: functional; summary of the method: as §4
Mus musculus [18] = organism: Mus musculus; experiment: Number of toxic deaths/number of animals tested; assay type: functional, organism-based; summary of the method: as §4
L1210 [19] = experiment: Antitumor activity against Cisplatin-Resistant L1210 Leukemia cells in mice at their respective dose at 1.5 mg/kg, ip, days; assay type: functional, organism-based; parameters: dose 1.5 mg/kg; conditions: Mus musculus; summary of the method: as §2
L1210 [20] = experiment: Antitumor activity against Cisplatin-Resistant L1210 Leukemia cells in mice at their respective dose at 3.1 mg/kg, ip, days; assay type: functional, organism-based; parameters: dose 3.1 mg/kg; conditions: Mus musculus; summary of the method: as §2
Mus musculus [21] = experiment: The serum levels of blood urea nitrogen in mice after a single intraperitoneal at dose 6.0 mg/kg on day1; assay type: functional, organism-based; parameters: dose 6 mg/kg; summary of the method: as §3
Mus musculus [22] = experiment: The serum levels of blood urea nitrogen in mice after a single intraperitoneal at dose 6.0 mg/kg on day 4; assay type: functional, organism-based; parameters: dose 6 mg/kg; summary of the method: as §3
Mus musculus [23] = experiment: The serum levels of blood urea nitrogen in mice after a single intraperitoneal at dose 6.0 mg/kg on day 8; assay type: functional, organism-based; parameters: dose 6 mg/kg; summary of the method: as §3
Mus musculus [24] = experiment: Antitumor activity against L1210 Leukemia cells in mice at their respective dose at 3.1 mg/kg, ip, days; assay type: functional, organism-based; parameters: dose 3.1 mg/kg; conditions: Leukemia cell; summary of the method: as §2
Mus musculus [25] = experiment: Antitumor activity against L1210 Leukemia cells in mice at their respective dose at 1.5 mg/kg, ip, days; assay type: functional, organism-based; parameters: dose 1.5 mg/kg; conditions: Leukemia cell; summary of the method: as §2
Mus musculus [26] = experiment: The serum levels of creatinine in mice after a single intraperitoneal at dose 6.0 mg/kg on day1; assay type: functional, organism-based; parameters: dose 6 mg/kg; summary of the method: as §3
Mus musculus [27] = experiment: The serum levels of creatinine in mice after a single intraperitoneal at dose 6.0 mg/kg on day 4; assay type: functional, organism-based; parameters: dose 6 mg/kg; summary of the method: as §3
Mus musculus [28] = experiment: The serum levels of creatinine in mice after a single intraperitoneal at dose 6.0 mg/kg on day 8; assay type: functional, organism-based; parameters: dose 6 mg/kg; summary of the method: as §3

CARBOPLATIN [listing 1 of 2 here] showed an IC50 [1] of 10.5 µg/mL, an IC50 (MKN-45) of 6.4 µg/mL and an IC50 (NCI-N87) of 153.38 µg/mL. It also gave an IC50 (PC-9) of 19 µg/mL, an IC50 (PC-14) of 5.8 µg/mL and an IC50 (SNU1) of 37.78 µg/mL. For the same sequence, the IC50 (SNU-16) was 34.02 µg/mL and the IC50 (SNU-5) was 10.75 µg/mL.

In the case of CARBOPLATIN [listing 2 of 2 here], the T/C (L1210 [2]) is reported as 81%, the T/C (L1210 [3]) is reported as 98% and the T/C (L1210 [4]) is reported as 132%. For the same sequence, the BUN (Mus musculus [5]) was 24.4 mg 100ml-1, the BUN (Mus musculus [6]) was 21.1 mg 100ml-1 and the BUN (Mus musculus [7]) was 28.6 mg 100ml-1. It also gave a T/C (L1210 [8]) of 148%, a T/C (L1210 [9]) of 196% and a T/C (L1210 [10]) of 107%. The T/C (L1210 [11]) was 197%, the T/C (L1210 [12]) was 125% and the Creatinine (Mus musculus [13]) was 0.25 mg 100ml-1. For the same sequence, the Creatinine (Mus musculus [14]) was 0.19 mg 100ml-1, the Creatinine (Mus musculus [15]) was 0.31 mg 100ml-1 and the Ratio (Mus musculus [16]) was 1 and 2. For the same sequence, the Ratio [17] was 2 and the Ratio (Mus musculus [18]) was 1.

CISPLATIN [listing 1 of 2 here] gave an IC50 [1] of 0.83 µg/mL, an IC50 (MKN-45) of 0.51 µg/mL and an IC50 (NCI-N87) of 13.73 µg/mL. It also gave an IC50 (PC-9) of 1.03 µg/mL, an IC50 (PC-14) of 0.77 µg/mL and an IC50 (SNU1) of 2.9 µg/mL. The IC50 (SNU-16) was 2.83 µg/mL and the IC50 (SNU-5) was 1.29 µg/mL.

Sequence CISPLATIN [listing 2 of 2 here] has a T/C (L1210 [19]) of 86%, a T/C (L1210 [20]) of 109% and a BUN (Mus musculus [21]) of 24.8 mg 100ml-1. The BUN (Mus musculus [22]) was 43.1 mg 100ml-1, the BUN (Mus musculus [23]) was 32.5 mg 100ml-1 and the T/C (Mus musculus [24]) was 167%. It also gave a T/C (L1210 [10]) of 82%, a T/C (Mus musculus [25]) of 142% and a Creatinine (Mus musculus [26]) of 0.26 mg 100ml-1. The Creatinine (Mus musculus [27]) was 0.28 mg 100ml-1, the Creatinine (Mus musculus [28]) was 0.4 mg 100ml-1 and the Ratio (Mus musculus [18]) was 5 and 2.
